# Measurements taken from ChEMBL document CHEMBL3853347, “PUMA-dependent apoptosis in NSCLC cancer cells by a dimeric β-carboline” (Bioorg Med Chem Lett, 2016).
# The source made the active and inactive calls. The rule behind the calls is not given here.
# Columns and labels:
# NCI-H1299 [1] = experiment: Induction of apoptosis in human NCI-H1299 cells assessed as increase in cleaved lamin A level at 3 to 10 uM after 24 hrs by Western blot analysis; format: functional, cell-based
# Method in brief: (§1)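 H1299 cells treated 24 hrs with compound (3, 5, 10 or 20 μM) or DMSO. Lysates were probed by western blot for apoptotic markers: cleaved caspase 3, cleaved lamin A and cleaved PARP.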
# [2] = Cytotoxicity against human IMR90 cells assessed as decrease in cell viability after 48 hrs by Alamar blue assay; format: toxicity, cell-based, IMR-90
# [3] = Cytotoxicity against human NCI-H441 cells assessed as decrease in cell viability after 48 hrs by Alamar blue assay; format: functional, cell-based; settings: NCI-H441, 48 h
# NCI-H1299 [4] = experiment: Induction of autophagy in human NCI-H1299 cells assessed as increase in p62/SQSTM1 level at 3 to 10 uM after 24 hr by Western blot analysis; format: functional, cell-based
# Method in brief: (§2)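 H1299 cells incubated 24 hrs with compound (3, 5, 10 or 20 μM) or DMSO. LC3 (LC3II band) and p62/SQSTM1 were detected by western blot.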
# [5] = Cytotoxicity against human NCI-H1993 cells assessed as decrease in cell viability after 48 hrs by Alamar blue assay; format: functional, cell-based; settings: NCI-H1993, 48 h
# NCI-H1299 [6] = experiment: Induction of apoptosis in human NCI-H1299 cells assessed as increase in cleaved caspase 3 level after 24 hrs by Western blot analysis; format: functional, cell-based; method in brief: as §1
# NCI-H1299 [7] = experiment: Induction of autophagy in human NCI-H1299 cells transfected with GFP-LC3 assessed as increase in LC3-2 level at 3 to 10 uM after 24 hr by DAPI staining based immunofluorescence assay; format: functional, cell-based
# [8] = Upregulation of PUMA expression in human NCI-H1299 cells assessed as after 24 hrs by Western blot analysis; format: functional, cell-based
# Method in brief: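 PUMA protein measured by western blot in H1299 cells after 24 hrs with compound (3, 5, 10 or 20 μM) or DMSO.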
# NCI-H1299 [9] = experiment: Induction of apoptosis in human NCI-H1299 cells assessed as apoptotic cells at 3 uM after 48 hrs by annexin V-phycoerythrin/7-AAD staining based flow cytometry (reference value: 4%); format: functional
# [10] = Cytotoxicity against human NCI-H1299 cells assessed as decrease in cell viability after 48 hrs by Alamar blue assay; format: functional, cell-based; settings: NCI-H1299, 48 h
# [11] = Cytotoxicity against human NCI-H2009 cells assessed as decrease in cell viability after 48 hrs by Alamar blue assay; format: functional, cell-based; settings: NCI-H2009, 48 h
# [12] = Drug localization in lysosomes of human NCI-H1299 cells at 10 uM after 1 hr by mitotracker green FM/lysotracker red DND-99 staining based confocal microscopy; format: ADME, cell-based, Lysosome; settings: nci-h1299, 1 h
# Method in brief: (§3)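 Live H1299 cells exposed to compound for 1 hr, then co-stained with MitoTracker Green FM (mitochondria) and LysoTracker Red DND-99 (lysosomes). Localization was read by live confocal microscopy using the β-carboline's intrinsic fluorescence (Ex/Em 358/461 nm), compared against the organelle stains.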
# [13] = Cytotoxicity against human NCI-H1373 cells assessed as decrease in cell viability after 48 hrs by Alamar blue assay; format: functional, cell-based; settings: NCI-H1373, 48 h
# NCI-H1299 [14] = experiment: Induction of apoptosis in human NCI-H1299 cells assessed as increase in cleaved caspase 3 level after 24 hrs by immunofluorescence based confocal microscopy; format: functional, cell-based
# Method in brief: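 H1299 cells treated 24 hrs with compound (5 or 20 μM) or DMSO, then immunostained for active caspase 3 and imaged by confocal microscopy. Apoptotic fraction was calculated as cells expressing active caspase over total cells; n=3, s.d.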
# [15] = Cytotoxicity against human A549 cells assessed as decrease in cell viability after 48 hrs by Alamar blue assay; format: functional, cell-based; settings: A549, 48 h
# NCI-H1299 [16] = experiment: Induction of autophagy in human NCI-H1299 cells assessed as increase in LC3-2 level after 24 hr by Western blot analysis; format: functional, cell-based; method in brief: as §2
# NCI-H1299 [17] = experiment: Induction of apoptosis in human NCI-H1299 cells assessed as increase in cleaved PARP level at 3 to 10 uM after 24 hrs by Western blot analysis; format: functional, cell-based; method in brief: as §1
# NCI-H1299 [18] = experiment: Induction of autophagy in human NCI-H1299 cells transfected with GFP-LC3 assessed as increase in LC3-2 level at 20 uM after 24 hr by DAPI staining based immunofluorescence assay; format: functional, cell-based
# Method in brief: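 H1299 cells transiently transfected with GFP-LC3, then treated 24 hrs with compound (3–20 μM) or DMSO. GFP-LC3 puncta were imaged by confocal microscopy and counted per cell; n=30 cells, s.d.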
# NCI-H1299 [19] = experiment: Induction of apoptosis in human NCI-H1299 cells assessed as apoptotic cells at 15 uM after 48 hrs by annexin V-phycoerythrin/7-AAD staining based flow cytometry (reference value: 4%); format: functional
# [20] = Drug localization in lysosomes of human NCI-H1299 cells at 20 uM after 1 hr by mitotracker green FM/lysotracker red DND-99 staining based confocal microscopy; format: ADME, cell-based, Lysosome; settings: nci-h1299, 1 h; method in brief: as §3
Drug uptake [12],Drug uptake [20],Structure (SMILES),Activity (NCI-H1299 [1]),IC50 at 48 h [2],IC50 [3],Activity (NCI-H1299 [4]),IC50 [5],Activity (NCI-H1299 [6]),Activity (NCI-H1299 [7]),Activity [8],Activity (NCI-H1299 [9]),IC50 [10],IC50 [11],IC50 [13],Activity (NCI-H1299 [14]),IC50 [15],Activity (NCI-H1299 [16]),Activity (NCI-H1299 [17]),Activity (NCI-H1299 [18]),Activity (NCI-H1299 [19])
Active,–,CN(CCNCc1nccc2c1[nH]c1ccccc12)CCNCc1nccc2c1[nH]c1ccccc12,Active,5.6 µM,700 nM,Active,1.2 µM,Dose-dependent effect,Active,Dose-dependent effect,97%,1600 nM,1400 nM,3.3 µM,Dose-dependent effect,2900 nM,Dose-dependent effect,Active,–,–
–,Active,CN(CCN)CCNCc1nccc2c1[nH]c1ccccc12,–,12.9 µM,4300 nM,–,9.3 µM,–,–,–,–,15100 nM,8900 nM,13.2 µM,–,20500 nM,–,–,Active,11%
–,–,O[C@]12C=C(c3nccc4c3[nH]c3ccccc34)[C@@H]3CCN(CCCC/C=C\CC1)C[C@@]31C[C@@H]3/C=C\CCCCN3[C@H]12 [MANZAMINE A],–,6.8 µM,1100 nM,–,3.9 µM,–,Active,–,–,1500 nM,1600 nM,2.1 µM,–,2300 nM,–,–,–,–
